Measurements: ChEMBL document CHEMBL1145228, “Anti-coxsackievirus B3 activity of 2-amino-3-nitropyrazolo[1,5-a]pyrimidines and their analogs” (Bioorg Med Chem Lett, 2005)
≈ marks a conversion by molar mass, not a printed value.

Legend:
[1] = system: K562; experiment: Growth inhibitory concentration against human chronic myeloid leukemic cells; type: functional
How it was run: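 K-562 suspension cells (1 × 10^4) exposed to 10 twofold dilutions for 72h at 37°C, 5% CO2; proliferation counted with an electronic cell analyzer (CASY); GI50 reported.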

[2] = Therapeutic index (ratio of CC50 and IC50) was determined; NA denotes ''Not active''; type: cell-based; settings: human, hela
How it was run: (§1)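 TI computed by dividing mean HeLa CC50 (72h crystal violet cytotoxicity) by mean IC50 from the CVB3 CPE inhibition assay in HeLa cells.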

[3] = system: L929; experiment: Growth inhibitory concentration against mouse fibroblast cells; type: functional
How it was run: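 L-929 fibroblasts (1 × 10^4) added to 10 twofold dilutions and incubated 72h at 37°C, 5% CO2; growth measured by optical density after methylene blue staining; GI50 reported.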

[4] = system: HeLa; experiment: Inhibitory concentration against Coxsackievirus B3 in HeLa cells; type: functional, cell-based; settings: Homo sapiens
[5] = Cytotoxic concentration against human cervix carcinoma cells
How it was run: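 Confluent HeLa monolayers exposed 72h (37°C, 5% CO2) to twofold serial dilutions in duplicate; cells fixed and stained with crystal violet–formalin, read spectrophotometrically; CC50 = 50% cytotoxic concentration.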

[6] = Therapeutic index (ratio of CC50 and IC50) was determined; type: cell-based; settings: human, HeLa cells; read-out: TI; how it was run: as §1
[7] = Partition coefficient (logP); type: physicochemical; settings: octanol/water

| Structure (SMILES) | GI50 [1] | IC50 [4] | logP [7] | TI [2] | GI50 [3] | CC50 [5] | selectivity ratio [6] |
| --- | --- | --- | --- | --- | --- | --- | --- |
| NC(=S)NNCc1cc(O)n2nc(N)c([N+](=O)[O-])c2n1 | > 50 µg/mL | > 50 µg/mL | – | Not Active | > 50 µg/mL | > 50 µg/mL | – |
| NC(=NCc1cc(O)n2nc(N)c([N+](=O)[O-])c2n1)SCc1ccccc1 | > 50 µg/mL | > 50 µg/mL | – | Not Active | > 50 µg/mL | > 50 µg/mL | – |
| CCN(CC)C(=O)N1CCN(Cc2cc(O)n3nc(N)c([N+](=O)[O-])c3n2)CC1 | > 50 µg/mL | > 50 µg/mL | – | Not Active | > 50 µg/mL | > 50 µg/mL | – |
| Nc1nn2c(O)cc(-c3ccccc3F)nc2c1[N+](=O)[O-] | > 50 µg/mL | 20.3 µg/mL (≈ 70.4 µM) | 2.34 | – | > 50 µg/mL | 66.5 µg/mL (≈ 230 µM) | 3.2 |
| Nc1nn2c(O)cc(CNNCCO)nc2c1[N+](=O)[O-] | > 50 µg/mL | > 50 µg/mL | – | Not Active | > 50 µg/mL | > 50 µg/mL | – |
| Nc1nn2c(O)cc(-c3ccc(F)cc3)nc2c1[N+](=O)[O-] | > 50 µg/mL | 50.3 µg/mL (≈ 174 µM) | 2.34 | – | > 50 µg/mL | > 100 µg/mL | > 2 |
| Nc1nn2c(O)cc(-c3cc([N+](=O)[O-])c(Cl)cc3Cl)nc2c1[N+](=O)[O-] | > 50 µg/mL | 3.94 µg/mL (≈ 10.2 µM) | 2.77 | – | > 50 µg/mL | > 100 µg/mL | > 25.6 |
| Nc1nn2c(O)cc(-c3ccccc3)nc2c1[N+](=O)[O-] | > 50 µg/mL | 29.6 µg/mL (≈ 109 µM) | 2.54 | – | > 50 µg/mL | > 100 µg/mL | > 3.4 |
| Nc1nn2c(O)cc(CNNc3ccc(S(=O)(=O)O)cc3)nc2c1[N+](=O)[O-] | > 50 µg/mL | > 50 µg/mL | – | Not Active | > 50 µg/mL | > 50 µg/mL | – |

Now from value to compound, other results behind:

| GI50 [1] | IC50 [4] | logP [7] | Structure (SMILES) | TI [2] | GI50 [3] | CC50 [5] | selectivity ratio [6] |
| --- | --- | --- | --- | --- | --- | --- | --- |
| > 50 µg/mL | > 50 µg/mL | – | CCSC(N)NCc1cc(O)n2nc(N)c([N+](=O)[O-])c2n1 (centres undefined) | Not Active | > 50 µg/mL | > 50 µg/mL | – |
| > 50 µg/mL | > 50 µg/mL | – | Nc1nn2c(O)cc(CCl)nc2c1[N+](=O)[O-] | Not Active | > 50 µg/mL | > 50 µg/mL | – |
| > 50 µg/mL | > 50 µg/mL | – | Nc1nn2c(O)cc(CN3CCN(CCO)CC3)nc2c1[N+](=O)[O-] | Not Active | > 50 µg/mL | > 50 µg/mL | – |
| > 50 µg/mL | > 50 µg/mL | – | Nc1nn2c(O)cc(CNCCO)nc2c1[N+](=O)[O-] | Not Active | > 50 µg/mL | > 50 µg/mL | – |
| 5.1 µg/mL (≈ 14.8 µM) | 17.5 µg/mL (≈ 50.8 µM) | 2.46 | COc1ccc(NNCc2cc(O)n3nc(N)c([N+](=O)[O-])c3n2)cc1 | – | > 50 µg/mL | 66.3 µg/mL (≈ 192 µM) | 3.8 |
| 9 µg/mL (≈ 19.6 µM) | > 50 µg/mL | 3.73 | Nc1nn2c(O)cc(CN3CCN(C(c4ccccc4)c4ccccc4)CC3)nc2c1[N+](=O)[O-] | Not Active | 19.9 µg/mL (≈ 43.3 µM) | 14.8 µg/mL (≈ 32.2 µM) | – |
| 33.1 µg/mL (≈ 92.9 µM) | > 50 µg/mL | 3.06 | CCN(CC)C(=S)SCc1cc(O)n2nc(N)c([N+](=O)[O-])c2n1 | Not Active | > 50 µg/mL | > 50 µg/mL | – |
| 19.7 µg/mL (≈ 59.1 µM) | 5.81 µg/mL (≈ 17.4 µM) | 2.65 | Nc1nn2c(O)cc(CNNc3ccc(F)cc3)nc2c1[N+](=O)[O-] | – | 41.4 µg/mL (≈ 124 µM) | > 100 µg/mL | > 17.2 |
| 26.5 µg/mL (≈ 111 µM) | 66.5 µg/mL (≈ 278 µM) | 0.42 | NNCc1cc(O)n2nc(N)c([N+](=O)[O-])c2n1 | Not Active | 35.2 µg/mL (≈ 147 µM) | 42.6 µg/mL (≈ 178 µM) | – |
